Assays:
[1] = target: Cholinesterase (Homo sapiens) (UniProt P06276); test: Activity of BuChE in 10% human plasma; assay type: cell-free; set-up: Vmax(app): unit not given here
In short: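 Citrated human venous blood was centrifuged, and the pooled plasma or serum was diluted with phosphate buffer pH 7.4. Whole blood was used undiluted. Ester substrate at 5 × 10^-5 M was added from acetonitrile and incubated at 37 °C. Timed aliquots were quenched in ZnSO4 in MeCN/H2O and analysed by HPLC at 230 nm. Apparent KM and Vmax were fitted to the integrated Michaelis-Menten equation. Triplicate.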

[2] = Stability in 10% human plasma assessed as half life of hydrolysis at pH 7.4; assay type: ADME, cell-free
In short: (§1)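 Pooled plasma or serum from centrifuged citrated human venous blood, diluted with pH 7.4 phosphate buffer (whole blood undiluted), preheated to 37 ± 0.5 °C. Ester added from acetonitrile at 5 × 10^-5 M. Aliquots were quenched in 2% ZnSO4 in MeCN/H2O (1:1), centrifuged, and analysed by gradient C18 HPLC (230 nm) until the parent was consumed. Fit to first-order decay; triplicate.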

[3] = system: Platelet; test: Inhibition of arachidonic acid-induced platelet aggregation in whole blood at 100 uM; assay type: functional
In short: (§2)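 Citrated human whole blood (500 µL) diluted with 500 µL saline, equilibrated 10 min at 37 °C, then pre-incubated 10 min with stirring with test compound added in DMSO (10 µL). Aggregation triggered by arachidonic acid (0.5 mM); impedance read over 6 min. Inhibition tested over 5-100 µM; fit by nonlinear regression.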

[4] = system: Plasma; test: Stability in 10% human plasma assessed as aspirin yield at pH 7.4; assay type: ADME, cell-free; in short: as §1
[5] = system: Platelet; test: Inhibition of arachidonic acid-induced platelet aggregation in whole blood; assay type: functional, tissue-based; in short: as §2
[6] = Stability in 30% human plasma assessed as half life of hydrolysis at pH 7.4; assay type: ADME, cell-free; in short: as §1
[7] = system: Plasma; test: (§3) Stability in 50% human plasma assessed as half life of hydrolysis at pH 7.4; assay type: ADME, cell-free; details: plasma
In short: (§4)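 Ester at 5 × 10^-5 M, added from acetonitrile, was incubated at 37 °C in pooled citrated human plasma diluted to 50% with phosphate buffer pH 7.4. Aliquots were deproteinised with ZnSO4 in MeCN/H2O and the remaining ester was quantified by HPLC at 230 nm. The rate constant came from an exponential decay fit. Triplicate.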

[8] = system: Plasma; test: Stability in 30% human plasma assessed as aspirin yield at pH 7.4; assay type: ADME, cell-free; in short: as §1
[9] = target: Butyrylcholinesterase (Rattus norvegicus) (UniProt Q9JKC1); test: Activity of BuChE in 10% rat plasma
Chain of Butyrylcholinesterase (Rattus norvegicus) (Q9JKC1 as listed by the source): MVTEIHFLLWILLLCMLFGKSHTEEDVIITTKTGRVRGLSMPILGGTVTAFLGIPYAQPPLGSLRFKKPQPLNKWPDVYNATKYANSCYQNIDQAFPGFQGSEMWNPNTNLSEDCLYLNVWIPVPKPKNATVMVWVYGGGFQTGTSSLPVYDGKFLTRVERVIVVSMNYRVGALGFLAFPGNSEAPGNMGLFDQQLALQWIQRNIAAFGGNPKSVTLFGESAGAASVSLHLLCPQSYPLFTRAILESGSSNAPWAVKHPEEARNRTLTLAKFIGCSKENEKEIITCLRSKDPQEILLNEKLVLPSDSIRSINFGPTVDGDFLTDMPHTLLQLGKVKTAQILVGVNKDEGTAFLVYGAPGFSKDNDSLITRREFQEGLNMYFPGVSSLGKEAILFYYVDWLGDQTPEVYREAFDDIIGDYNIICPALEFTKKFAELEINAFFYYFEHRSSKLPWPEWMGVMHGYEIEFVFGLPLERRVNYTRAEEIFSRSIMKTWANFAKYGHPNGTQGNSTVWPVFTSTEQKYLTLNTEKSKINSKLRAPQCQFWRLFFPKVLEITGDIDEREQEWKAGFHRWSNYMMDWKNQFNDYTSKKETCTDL

[10] = Stability in 30% human plasma assessed as half life of hydrolysis at pH 7.4 in presence of 10 uM carboxylesterase inhibitor BNPP; assay type: ADME, cell-free; details: pH 7.4, with BNPP (carboxylesterase inhibitor)
In short: (§5)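 Pooled citrated human plasma was diluted to 30% with phosphate buffer pH 7.4. Inhibitor was preincubated for 5 min before adding ester (5 × 10^-5 M) at 37 °C. Lines 15-16 used plasma from a donor with dibucaine-resistant BuChE. Timed aliquots were quenched with ZnSO4 in MeCN/H2O, and parent and aspirin were measured by HPLC at 230 nm. kobs came from exponential decay. Three determinations, mean ± SD.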

[11] = Stability in 30% human plasma assessed as half life of hydrolysis at pH 7.4 in presence of 20 uM cholinesterase inhibitor eserine; assay type: ADME, cell-free; details: pH 7.4, with eserine (cholinesterase inhibitor); in short: as §5
[12] = Stability in 30% human plasma assessed as half life of hydrolysis at pH 7.4 in presence of 100 uM AChE inhibitor BW284c51; assay type: ADME, cell-free; details: pH 7.4, with BW284c51 (AChE inhibitor); in short: as §5
[13] = Stability in 30% human plasma assessed as half life of hydrolysis at pH 7.4 in presence of 0.1 uM AChE inhibitor BW284c51; assay type: ADME, cell-free; details: pH 7.4, with BW284c51 (AChE inhibitor); in short: as §5
[14] = Stability in 30% human plasma assessed as half life of hydrolysis at pH 7.4 in presence of 20 uM BuChE subtype inhibitor dibucaine; assay type: ADME, cell-free; details: pH 7.4, with dibucaine (BuChE subtype inhibitor); in short: as §5
[15] = Stability in 30% human plasma assessed as half life of hydrolysis at pH 7.4 in presence of 10 uM BuChE inhibitor iso-OMPA; assay type: ADME, cell-free; details: pH 7.4, with iso-OMPA (BuChE inhibitor); in short: as §5
[16] = system: Plasma; test: Stability in 30% human plasma assessed as aspirin yield at pH 7.4 in presence of 2 mM arylesterase inhibitor EDTA; assay type: ADME, cell-free
In short: (§6)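 Diluted human plasma (30%, pH 7.4, 37 °C) pre-incubated 5 min with inhibitor (EDTA 2 mM or BNPP 10 µM) before ester addition at 5 × 10^-5 M from acetonitrile. ZnSO4/MeCN quench, then HPLC of ester and aspirin. First-order fit; three determinations.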

[17] = system: Plasma; test: Stability in 30% human plasma assessed as aspirin yield at pH 7.4 in presence of 10 uM carboxylesterase inhibitor BNPP; assay type: ADME, cell-free; in short: as §6
[18] = system: Plasma; test: Stability in 30% human plasma assessed as aspirin yield at pH 7.4 in presence of 100 uM AChE inhibitor BW284c51; assay type: ADME, cell-free; in short: as §5
[19] = system: Plasma; test: Stability in 30% human plasma assessed as aspirin yield at pH 7.4 in presence of 20 uM BuChE subtype inhibitor dibucaine; assay type: ADME, cell-free; in short: as §5
[20] = Stability in 30% human plasma assessed as half life of hydrolysis at pH 7.4 in presence of 20 uM dubucaine-insensitive BuChE subtype inhibitor dibucaine; assay type: ADME, cell-free; details: pH 7.4, with dibucaine; in short: as §5
[21] = system: Plasma; test: Stability in 30% plasma from patient with dubucaine-insensitive BuChE assessed as aspirin yield at pH 7.4 in presence of 20 uM BuChE inhibitor dibucaine; assay type: ADME, cell-free; details: human; in short: as §5
[22] = as §3; assay type: ADME, cell-free; details: 50% human plasma; in short: as §4
[23] = Stability in 50% human serum assessed as half life of hydrolysis at pH 7.4; assay type: ADME, cell-free; in short: as §1
[24] = Stability in whole blood assessed as half life of hydrolysis at pH 7.4; assay type: ADME, tissue-based; in short: as §1
[25] = Stability in 10% rat plasma assessed as half life of hydrolysis at pH 7.4; assay type: ADME, cell-free
[26] = system: Plasma; test: Stability in 50% human plasma assessed as aspirin yield at pH 7.4; assay type: ADME, cell-free; in short: as §1
[27] = system: Serum; test: Stability in 50% human serum assessed as aspirin yield at pH 7.4; assay type: ADME, cell-free; in short: as §1
[28] = Stability in whole blood assessed as aspirin yield at pH 7.4; assay type: ADME, tissue-based; in short: as §1
[29] = Stability in 30% human plasma assessed as half life of hydrolysis at pH 7.4 in presence of 2 mM arylesterase inhibitor EDTA; assay type: ADME, cell-free; details: pH 7.4, with EDTA (arylesterase inhibitor); in short: as §5

Chain of Cholinesterase (Homo sapiens) (P06276 whole entry): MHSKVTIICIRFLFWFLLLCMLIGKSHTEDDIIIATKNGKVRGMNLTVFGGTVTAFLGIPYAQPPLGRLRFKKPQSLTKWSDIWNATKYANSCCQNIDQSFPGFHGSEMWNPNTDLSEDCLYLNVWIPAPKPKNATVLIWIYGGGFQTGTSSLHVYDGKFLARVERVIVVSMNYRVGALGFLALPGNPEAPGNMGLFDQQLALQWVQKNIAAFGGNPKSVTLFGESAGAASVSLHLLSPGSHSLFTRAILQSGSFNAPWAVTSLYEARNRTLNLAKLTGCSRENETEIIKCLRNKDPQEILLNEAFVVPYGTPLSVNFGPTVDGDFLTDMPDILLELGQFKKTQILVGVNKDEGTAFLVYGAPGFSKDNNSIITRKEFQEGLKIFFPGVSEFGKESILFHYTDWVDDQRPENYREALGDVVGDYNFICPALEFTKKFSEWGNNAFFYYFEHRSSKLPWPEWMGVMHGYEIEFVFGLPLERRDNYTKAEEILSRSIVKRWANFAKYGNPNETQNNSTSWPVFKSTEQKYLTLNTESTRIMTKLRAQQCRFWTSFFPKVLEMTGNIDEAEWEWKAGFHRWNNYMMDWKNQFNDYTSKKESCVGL

SMILES: CC(=O)Oc1ccccc1C(=O)O[C@H]1CO[C@H]2[C@@H]1OC[C@H]2O
- Vmax(app) [1]: 0.22
- half-life [2]: 3.25 min
- inhibition at 100 µM [3]: < 30%
- Activity [4]: 3%

SMILES: CC(=O)Oc1ccccc1C(=O)O[C@@H]1CO[C@H]2[C@@H]1OC[C@@H]2OC(=O)c1ccccc1O
- Vmax(app) [1]: 0.23
- half-life [2]: 4.21 min

SMILES: CC(=O)Oc1ccccc1C(=O)O[C@@H]1CO[C@H]2[C@@H]1OC[C@@H]2O
- Vmax(app) [1]: 0.25
- half-life [2]: 4.73 min

SMILES: CC(=O)Oc1ccccc1C(=O)O [ASPIRIN]
- T1/2 [1]: 120 min
- IC50 [5]: 25.5 µM

SMILES: CC(=O)Oc1ccccc1C(=O)Oc1ccccc1
- T1/2 [1]: 1.3 min

SMILES: CC(=O)Oc1ccccc1C(=O)O[C@H]1CO[C@H]2[C@@H]1OC[C@H]2OC(=O)c1ccccc1OC(C)=O
- Vmax(app) [1]: 0.3
- half-life [2]: 3.35 min
- IC50 [5]: 34.1 µM
- half-life [6]: 1.17 min
- t1/2 [7]: 0.57 min
- Activity [4]: 51%
- Activity [8]: 61%

SMILES: CC(=O)Oc1ccccc1C(=O)O[C@H]1CO[C@H]2[C@@H]1OC[C@H]2OC(=O)c1ccccc1O
- Vmax(app) [1]: 0.17
- Vmax(app) [9]: 1.75 M/min
- half-life [2]: 4.9 min
- half-life [10]: 0.95 min
- half-life [11]: 5.8 min
- half-life [12]: 3.9 min
- half-life [13]: 1.1 min
- half-life [14]: 4.6 min
- half-life [15]: 7.04 min
- Activity [16]: 85%
- Activity [17]: 84%
- Activity [18]: 30%
- Activity [19]: 6%
- IC50 [5]: 17.3 µM
- half-life [20]: 2 min
- Activity [21]: 69%
- half-life [22]: 0.49 min
- half-life [23]: 0.56 min
- half-life [24]: 0.96 min
- half-life [25]: 0.47 min
- Activity [4]: 74%
- Activity [26]: 81%
- Activity [27]: 73%
- Activity [28]: 72%
- half-life [29]: 1.41 min

Source: ChEMBL document CHEMBL1151719, “Discovery of a "true" aspirin prodrug” (J Med Chem, 2008)
